Assay results: ChEMBL document CHEMBL3259728, “Design, synthesis and biological evaluation of some novel substituted quinazolines as antitumor agents” (2014)

Experiments:
Format in all cases: functional
MDA-MB-468 [1] = experiment: Growth inhibition of human MDA-MB-468 cells assessed as cell growth at 10^-7 M after 48 hrs by SRB assay; details: MDA-MB-468, 48 h, read-out: Activity
[2] = Growth inhibition of human LOXIMVI cells assessed as cell growth at 10^-6 M after 48 hrs by SRB assay; details: LOX IMVI, read-out: Activity
COLO 205 = experiment: Growth inhibition of human COLO205 cells assessed as cell growth at 10^-4 M after 48 hrs by SRB assay; details: COLO 205, 48 h, read-out: Activity
Summary of the method: (§1)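 Five-dose NCI panel protocol. Each dose (10^-4 to 10^-8 M, 10-fold steps) was given as 48 h continuous exposure, and protein was measured by SRB staining. Percentage growth at each level is [(Ti−Tz)/(C−Tz)]×100, where Tz is time-zero absorbance and C is untreated control.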

[3] = Growth inhibition of human OVCAR5 cells assessed as cell growth at 10^-7 M after 48 hrs by SRB assay; details: OVCAR-5, 48 h, read-out: Activity
K562 [4] = experiment: Cytotoxicity against human K562 cells after 48 hrs by SRB assay; details: K562, 48 h
Summary of the method: (§2)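 NCI 60-cell-line panel of human tumour lines from nine cancer types. Continuous 48 h exposure at five 10-fold dilutions from 10^-4 to 10^-8 M, with 5-FU as positive control. SRB protein stain read spectrophotometrically at time zero, untreated control and each concentration. GI50, TGI and LC50 were derived from the [(Ti−Tz)/(C−Tz)]×100 growth relations, and out-of-range values are given as > or < the tested limits.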

[5] = Growth inhibition of human LOXIMVI cells assessed as cell growth at 10^-7 M after 48 hrs by SRB assay; details: LOX IMVI, read-out: Activity
[6] = Cytotoxicity against human OVCAR8 cells after 48 hrs by SRB assay; details: OVCAR-8, 48 h; summary of the method: as §2
SN12C = experiment: Cytotoxicity against human SN12C cells after 48 hrs by SRB assay; summary of the method: as §2
K562 [7] = experiment: Growth inhibition of human K562 cells assessed as cell growth at 10^-8 M after 48 hrs by SRB assay; details: K562, 48 h, read-out: Activity
[8] = Growth inhibition of human HOP92 cells assessed as cell growth at 10^-8 M after 48 hrs by SRB assay; details: HOP-92, 48 h, read-out: Activity
HT-29 = experiment: Growth inhibition of human HT-29 cells assessed as cell growth at 10^-8 M after 48 hrs by SRB assay; details: HT-29, 48 h, read-out: Activity
786-0 [9] = experiment: Growth inhibition of human 786-0 cells assessed as cell growth at 10^-7 M after 48 hrs by SRB assay; details: 786-0, 48 h, read-out: Activity; summary of the method: as §1
MDA-MB-468 [10] = experiment: Cytotoxicity against human MDA-MB-468 cells after 48 hrs by SRB assay; details: MDA-MB-468, 48 h; summary of the method: as §2
SK-OV-3 [11] = experiment: Growth inhibition of human SKOV3 cells assessed as cell growth at 10^-8 M after 48 hrs by SRB assay; details: SK-OV-3, 48 h, read-out: Activity
[12] = Growth inhibition of human SF295 cells assessed as cell growth at 10^-5 M after 48 hrs by SRB assay; details: SF-295, 48 h, read-out: Activity
786-0 [13] = experiment: Cytotoxicity against human 786-0 cells after 48 hrs by SRB assay; details: 786-0, 48 h; summary of the method: as §2
[14] = Growth inhibition of human OVCAR8 cells assessed as cell growth at 10^-8 M after 48 hrs by SRB assay; details: OVCAR-8, 48 h, read-out: Activity
[15] = Cytotoxicity against human UACC257 cells after 48 hrs by SRB assay; details: UACC-257, 48 h
Summary of the method: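 NCI 60-cell-line panel, 48 h continuous exposure to five 10-fold dilutions from 10^-4 to 10^-8 M. SRB protein staining was read spectrophotometrically, with time-zero, untreated-control and treated absorbances. GI50, TGI and LC50 were derived from the percentage-growth formulas. Values outside the tested range are expressed as more or less than the maximum or minimum concentration.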

[16] = Growth inhibition of human RXF393 cells assessed as cell growth at 10^-8 M after 48 hrs by SRB assay; details: RXF 393, 48 h, read-out: Activity
[17] = Growth inhibition of human UACC62 cells assessed as cell growth at 10^-6 M after 48 hrs by SRB assay; details: UACC-62, 48 h, read-out: Activity
SK-OV-3 [18] = experiment: Growth inhibition of human SKOV3 cells assessed as cell growth at 10^-7 M after 48 hrs by SRB assay; details: SK-OV-3, 48 h, read-out: Activity
DU-145 = experiment: Growth inhibition of human DU145 cells assessed as cell growth at 10^-7 M after 48 hrs by SRB assay; details: DU-145, 48 h, read-out: Activity
IGROV-1 = experiment: Growth inhibition of human IGROV1 cells assessed as cell growth at 10^-4 M after 48 hrs by SRB assay; details: IGROV-1, 48 h, read-out: Activity
[19] = Growth inhibition of human NCI-ADR-RES cells assessed as cell growth at 10^-5 M after 48 hrs by SRB assay; details: read-out: Activity
MDA-MB-231 = experiment: Growth inhibition of human MDA-MB-231 cells assessed as cell growth at 10^-6 M after 48 hrs by SRB assay; details: MDA-MB-231, 48 h, read-out: Activity
[20] = Growth inhibition of human MOLT4 cells assessed as cell growth at 10^-7 M after 48 hrs by SRB assay; details: MOLT-4, 48 h, read-out: Activity
U-251 = experiment: Growth inhibition of human U251 cells assessed as cell growth at 10^-7 M after 48 hrs by SRB assay; details: U-251, 48 h, read-out: Activity
[21] = read-out: LC50 (the source's name)
[22] = read-out: pLC50 (the source's name) (converted)

SMILES: Cc1ccc(-c2nc3ccc(Cl)cc3c(=O)n2/N=C/c2ccccc2)cc1
- growth at 0.1 µM (MDA-MB-468 [1]): 93%
- growth at 1 µM [2]: 89%
- growth at 100 µM (COLO 205): 38%
- growth at 0.1 µM [3]: 88%
- GI50 (K562 [4]; read-out: GI50): > 100 µM
- LC50 (K562 [4]; read-out: LC50): > 100 µM
- TGI (K562 [4]; read-out: TGI): > 100 µM
- GI50 (K562 [4]; read-out: pGI50 (converted)): > 100 µM
- LC50 (K562 [4]; read-out: pLC50 (converted)): > 100 µM
- TGI (K562 [4]; read-out: pTGI): > 100 µM
- growth at 0.1 µM [5]: 93%
- GI50 ([6]; read-out: GI50): 4.58 µM
- CC50 [6, 21]: > 100 µM
- TGI ([6]; read-out: TGI): > 100 µM
- GI50 ([6]; read-out: pGI50 (converted)): 4.57 µM
- CC50 [6, 22]: > 100 µM
- TGI ([6]; read-out: pTGI): > 100 µM
- GI50 (SN12C; read-out: GI50): 11.8 µM
- CC50 (SN12C; [21]): > 100 µM
- TGI (SN12C; read-out: TGI): > 100 µM
- GI50 (SN12C; read-out: pGI50 (converted)): 11.7 µM
- CC50 (SN12C; [22]): > 100 µM
- TGI (SN12C; read-out: pTGI): > 100 µM
- growth at 0.01 µM (K562 [7]): 96%
- growth at 0.01 µM [8]: 93%
- growth at 0.01 µM (HT-29): 100%
- growth at 0.1 µM (786-0 [9]): 93%
- GI50 (MDA-MB-468 [10]; read-out: GI50): 57.6 µM
- LC50 (MDA-MB-468 [10]; read-out: LC50): > 100 µM
- TGI (MDA-MB-468 [10]; read-out: TGI): > 100 µM
- GI50 (MDA-MB-468 [10]; read-out: pGI50 (converted)): 57.5 µM
- LC50 (MDA-MB-468 [10]; read-out: pLC50 (converted)): > 100 µM
- TGI (MDA-MB-468 [10]; read-out: pTGI): > 100 µM
- growth at 0.01 µM (SK-OV-3 [11]): 98%
- growth at 10 µM [12]: 36%
- GI50 (786-0 [13]; read-out: GI50): 3.62 µM
- CC50 (786-0 [13]; [21]): > 100 µM
- TGI (786-0 [13]; read-out: TGI): > 100 µM
- GI50 (786-0 [13]; read-out: pGI50 (converted)): 3.63 µM
- CC50 (786-0 [13]; [22]): > 100 µM
- TGI (786-0 [13]; read-out: pTGI): > 100 µM
- growth at 0.01 µM [14]: 101%
- GI50 ([15]; read-out: GI50): > 100 µM
- CC50 [15, 21]: > 100 µM
- TGI ([15]; read-out: TGI): > 100 µM
- GI50 ([15]; read-out: pGI50 (converted)): > 100 µM
- CC50 [15, 22]: > 100 µM
- TGI ([15]; read-out: pTGI): > 100 µM
- growth at 0.01 µM [16]: 97%
- growth at 1 µM [17]: 80%
- growth at 0.1 µM (SK-OV-3 [18]): 97%
- growth at 0.1 µM (DU-145): 98%
- growth at 100 µM (IGROV-1): 25%
- growth at 10 µM [19]: 48%
- growth at 1 µM (MDA-MB-231): 78%
- growth at 0.1 µM [20]: 96%
- growth at 0.1 µM (U-251): 99%
